Test results reported in ChEMBL document CHEMBL4152211, “Discovery of novel Methylsulfonyl phenyl derivatives as potent human Cyclooxygenase-2 inhibitors with effective anticonvulsant action: Design, synthesis, in-silico, in-vitro and in-vivo evaluation” (Eur J Med Chem, 2018).
The source made the active and inactive calls. No cut-off for these calls is given here.

Assays:
[1] = target: T1, Prostaglandin G/H synthase 1 (Ovis aries) (UniProt P05979); assay: Inhibition of ovine COX1 at 10 uM using arachidonic acid as substrate preincubated for 5 mins followed by substrate addition and measured after 2 mins by ADPH probe-based fluorescence assay relative to control
T1 sequence (whole entry): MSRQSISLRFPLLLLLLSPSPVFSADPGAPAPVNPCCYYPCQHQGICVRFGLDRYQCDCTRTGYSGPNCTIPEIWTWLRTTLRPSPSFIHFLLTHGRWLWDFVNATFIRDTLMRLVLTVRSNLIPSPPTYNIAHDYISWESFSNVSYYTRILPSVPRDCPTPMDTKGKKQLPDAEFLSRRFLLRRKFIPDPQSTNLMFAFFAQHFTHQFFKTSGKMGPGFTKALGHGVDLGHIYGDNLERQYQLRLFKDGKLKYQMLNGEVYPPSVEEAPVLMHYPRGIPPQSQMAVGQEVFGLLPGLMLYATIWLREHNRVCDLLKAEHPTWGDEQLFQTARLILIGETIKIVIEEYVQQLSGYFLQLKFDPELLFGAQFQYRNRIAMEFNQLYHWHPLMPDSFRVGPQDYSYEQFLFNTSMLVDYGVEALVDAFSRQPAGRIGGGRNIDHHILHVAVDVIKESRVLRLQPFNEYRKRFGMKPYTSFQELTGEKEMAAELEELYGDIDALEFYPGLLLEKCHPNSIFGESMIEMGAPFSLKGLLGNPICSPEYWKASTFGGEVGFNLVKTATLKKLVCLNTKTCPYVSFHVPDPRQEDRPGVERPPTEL
Summary of the method: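 Kit assay in 100 mM Tris-HCl pH 8.0. Enzyme, heme and inhibitor (DMSO stocks) are incubated 5 min at room temperature. ADPH is added, then arachidonic acid starts the reaction. After 2 min, fluorescence is read at ex 535/em 590 nm. Percent inhibition is taken versus the 100% activity well, background wells included. IC50 is derived from percentage inhibition, mean of three independent experiments.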

[2] = tested on: Mus musculus; assay: Anticonvulsant activity in Swiss albino mouse assessed as protection against subcutaneous pentylenetetrazole-induced seizures at 30 mg/kg, ip administered 0.5 hrs prior to PTZ challenge and measured after 30 mins; format: functional
Summary of the method: (§1)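 Male Swiss Albino mice (25–30 g), 6 per group, dosed i.p. with drugs in sterile saline, then challenged with PTZ 85 mg/kg s.c. (CD97), given at 10 ml/kg, 0.5 h or 4 h later. Each animal is observed singly for seizures. Protection is scored as protected/total animals.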

[3] = tested on: Mus musculus; assay: Anticonvulsant activity in Swiss albino mouse assessed as protection against subcutaneous pentylenetetrazole-induced seizures at 100 mg/kg, ip administered 0.5 hrs prior to PTZ challenge and measured after 30 mins; format: functional; summary of the method: as §1
[4] = tested on: Mus musculus; assay: Anticonvulsant activity in Swiss albino mouse assessed as protection against subcutaneous pentylenetetrazole-induced seizures at 100 mg/kg, ip administered 4 hrs prior to PTZ challenge and measured after 30 mins; format: functional; summary of the method: as §1
[5] = tested on: Mus musculus; assay: Anticonvulsant activity in Swiss albino mouse assessed as protection against subcutaneous pentylenetetrazole-induced seizures at 5 mg/kg, ip administered 1 hr prior to PTZ challenge and measured after 30 mins; format: functional; details: in the assay text read “30 mg/kg” for “5 mg/kg”
Summary of the method: (§2)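 Mice get a single i.p. dose, then PTZ 85 mg/kg s.c. at 0.5, 1, 2, 3, 4 or 6 h after dosing. Seizure protection is recorded at each interval as percentage of six Swiss Albino mice protected.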

[6] = tested on: Mus musculus; assay: Anticonvulsant activity in Swiss albino mouse assessed as protection against subcutaneous pentylenetetrazole-induced seizures at 5 mg/kg, ip administered 3 hrs prior to PTZ challenge and measured after 30 mins; format: functional; details: in the assay text read “30 mg/kg” for “5 mg/kg”; summary of the method: as §2
[7] = tested on: Mus musculus; assay: Anticonvulsant activity in Swiss albino mouse assessed as protection against subcutaneous pentylenetetrazole-induced seizures at 5 mg/kg, ip administered 6 hrs prior to PTZ challenge and measured after 30 mins; format: functional; details: in the assay text read “30 mg/kg” for “5 mg/kg”; summary of the method: as §2
[8] = tested on: Rattus norvegicus; assay: Antiepileptic activity in rat model of PTZ-induced epileptiogenesis kindling model assessed as decrease of seizure severity at 30 mg/kg, ip measured up to 28 days; format: functional, organism-based
Summary of the method: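 Adult male Wistar rats receive PTZ 40 mg/kg i.p. on alternate days for 28 days plus daily i.p. treatment. After each PTZ injection, rats are observed singly for 45 min and scored on the revised Racine scale (stages to 6). Group mean score per week, ±S.D. Statistics are repeated-measures ANOVA with Tukey's test.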

[9] = tested on: Rattus norvegicus; assay: Cognitive enhancing effect in ip dosed PTZ-kindled Wistar rat assessed as exploration preference by novel object recognition test (reference value: 5.7%); format: functional
[10] = tested on: Rattus norvegicus; assay: Anxiolytic activity in ip dosed PTZ-kindled Wistar rat assessed as time spent in light zone by light-dark test (reference value: 3.05 +/- 1.25%); format: functional
[11] = tested on: Rattus norvegicus; assay: Anxiolytic activity in ip dosed PTZ-kindled Wistar rat assessed as time spent in dark zone by light-dark test (reference value: 96.9 +/- 1.25%); format: functional
[12] = tested on: Rattus norvegicus; assay: Toxicity in Wistar rat assessed as TLC level at 200 mg/kg, po for 14 days (reference value: 7.23 +/- 1 10^3/mm3); format: organism-based; details: in vivo, 336 h
[13] = tested on: Rattus norvegicus; assay: Toxicity in Wistar rat assessed as lymphocyte level at 200 mg/kg, po for 14 days (reference value: 77.33 +/- 2.08%); format: organism-based; details: in vivo, 336 h
[14] = tested on: Rattus norvegicus; assay: Toxicity in Wistar rat assessed as eosinophil level at 200 mg/kg, po for 14 days (reference value: 2.67 +/- 0.58%); format: organism-based; details: in vivo, 336 h
[15] = tested on: Rattus norvegicus; assay: Toxicity in Wistar rat assessed as RBC level at 200 mg/kg, po for 14 days (reference value: 8.19 +/- 0.648 10^6/mm3); format: organism-based; details: in vivo, 336 h
[16] = tested on: Rattus norvegicus; assay: Toxicity in Wistar rat assessed as platelet level at 200 mg/kg, po for 14 days (reference value: 1119 +/- 142.9 10^3/mm3); format: organism-based; details: in vivo, 336 h
[17] = tested on: Rattus norvegicus; assay: Toxicity in Wistar rat assessed as effect on SGOT level at 200 mg/kg, po for 14 days; format: organism-based; details: in vivo, 336 h
Summary of the method: (§3)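 Normal Wistar rats are given 200 mg/kg orally for 14 days, with vehicle-treated controls. Serum liver markers (SGOT, SGPT, ALP, total protein, total bilirubin) and renal markers (urea, creatinine, uric acid) are then measured, mean ± S.D.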

[18] = tested on: Rattus norvegicus; assay: Toxicity in Wistar rat assessed as effect on SGPT level at 200 mg/kg, po for 14 days; format: organism-based; details: in vivo, 336 h; summary of the method: as §3
[19] = tested on: Rattus norvegicus; assay: Toxicity in Wistar rat assessed as effect on total protein level at 200 mg/kg, po for 14 days; format: organism-based; details: in vivo, 336 h; summary of the method: as §3
[20] = tested on: Rattus norvegicus; assay: Toxicity in Wistar rat assessed as effect on blood urea level at 200 mg/kg, po for 14 days; format: organism-based; details: in vivo, 336 h; summary of the method: as §3
[21] = tested on: Rattus norvegicus; assay: Toxicity in Wistar rat assessed as effect on creatinine level at 200 mg/kg, po for 14 days; format: organism-based; details: in vivo, 336 h; summary of the method: as §3
[22] = tested on: Rattus norvegicus; assay: Toxicity in Wistar rat assessed as effect on uric acid level at 200 mg/kg, po for 14 days; format: organism-based; details: in vivo, 336 h; summary of the method: as §3
[23] = tested on: Rattus norvegicus; assay: Toxicity in Wistar rat assessed as effect on calcium level at 200 mg/kg, po for 14 days; format: organism-based; details: in vivo, 336 h
[24] = tested on: Rattus norvegicus; assay: Toxicity in Wistar rat assessed as effect on phosphorous level at 200 mg/kg, po for 14 days; format: organism-based; details: in vivo, 336 h
[25] = tested on: Rattus norvegicus; assay: Toxicity in Wistar rat assessed as effect on sodium level at 200 mg/kg, po for 14 days; format: organism-based; details: in vivo, 336 h

inhibition [1]: inactive
SMILES: Cc1ccc(NC(=S)NNC(=O)Nc2ccc(S(C)(=O)=O)cc2)cc1
Activity [2]: 83%
Activity [3]: 67%
Activity [4]: 83%
Activity [5]: 67%
Activity [6]: 83%
Activity [7]: 67%
Activity [8]: Active
Activity [9]: 3.9%
Activity [10]: 13.3%
Activity [11]: 86.6%
Activity [12]: 6.25 ×10³ /mm3
Activity [13]: 73%
Activity [14]: 2.5%
Activity [15]: 7.34 ×10⁶ /mm3
Activity [16]: 990 ×10³ /mm3
Activity [17]: Non-Toxic
Activity [18]: Non-Toxic
Activity [19]: Non-Toxic
Activity [20]: Non-Toxic
Activity [21]: Non-Toxic
Activity [22]: Non-Toxic
Activity [23]: Non-Toxic
Activity [24]: Non-Toxic
Activity [25]: Non-Toxic
